SMILES strings stand for the structures.

For this assay, the target named is T1, Adrenergic receptor alpha-1 (Rattus norvegicus, UniProt P15823+P23944+P43140).
T1 sequence (P15823 whole entry): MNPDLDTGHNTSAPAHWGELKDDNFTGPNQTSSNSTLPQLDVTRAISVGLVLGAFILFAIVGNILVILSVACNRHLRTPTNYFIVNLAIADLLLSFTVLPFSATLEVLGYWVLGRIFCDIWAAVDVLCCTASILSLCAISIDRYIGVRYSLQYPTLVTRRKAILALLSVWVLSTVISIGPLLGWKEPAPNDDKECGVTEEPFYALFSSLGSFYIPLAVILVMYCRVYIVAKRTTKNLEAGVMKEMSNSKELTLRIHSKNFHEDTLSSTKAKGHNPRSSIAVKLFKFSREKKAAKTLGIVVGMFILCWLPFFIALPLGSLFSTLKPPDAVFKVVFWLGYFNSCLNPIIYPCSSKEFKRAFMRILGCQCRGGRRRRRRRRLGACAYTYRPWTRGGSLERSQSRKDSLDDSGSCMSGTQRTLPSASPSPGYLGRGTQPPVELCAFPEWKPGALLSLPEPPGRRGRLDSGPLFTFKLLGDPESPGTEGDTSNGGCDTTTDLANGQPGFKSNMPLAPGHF
T1 sequence (P23944 whole entry): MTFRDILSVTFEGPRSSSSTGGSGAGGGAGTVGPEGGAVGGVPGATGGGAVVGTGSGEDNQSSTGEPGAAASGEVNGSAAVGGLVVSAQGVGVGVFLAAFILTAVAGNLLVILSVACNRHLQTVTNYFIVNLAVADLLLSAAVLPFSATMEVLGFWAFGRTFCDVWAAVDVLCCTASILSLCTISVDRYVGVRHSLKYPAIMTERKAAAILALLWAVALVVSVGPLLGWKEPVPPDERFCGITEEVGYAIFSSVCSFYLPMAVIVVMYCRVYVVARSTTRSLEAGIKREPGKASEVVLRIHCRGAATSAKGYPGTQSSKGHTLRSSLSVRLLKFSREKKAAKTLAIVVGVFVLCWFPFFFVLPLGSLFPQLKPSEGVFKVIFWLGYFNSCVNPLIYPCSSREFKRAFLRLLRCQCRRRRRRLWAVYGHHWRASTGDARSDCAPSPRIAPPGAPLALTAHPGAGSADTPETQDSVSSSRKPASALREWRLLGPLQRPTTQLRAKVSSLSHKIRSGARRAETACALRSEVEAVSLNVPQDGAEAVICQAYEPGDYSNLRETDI
T1 sequence (P43140 whole entry): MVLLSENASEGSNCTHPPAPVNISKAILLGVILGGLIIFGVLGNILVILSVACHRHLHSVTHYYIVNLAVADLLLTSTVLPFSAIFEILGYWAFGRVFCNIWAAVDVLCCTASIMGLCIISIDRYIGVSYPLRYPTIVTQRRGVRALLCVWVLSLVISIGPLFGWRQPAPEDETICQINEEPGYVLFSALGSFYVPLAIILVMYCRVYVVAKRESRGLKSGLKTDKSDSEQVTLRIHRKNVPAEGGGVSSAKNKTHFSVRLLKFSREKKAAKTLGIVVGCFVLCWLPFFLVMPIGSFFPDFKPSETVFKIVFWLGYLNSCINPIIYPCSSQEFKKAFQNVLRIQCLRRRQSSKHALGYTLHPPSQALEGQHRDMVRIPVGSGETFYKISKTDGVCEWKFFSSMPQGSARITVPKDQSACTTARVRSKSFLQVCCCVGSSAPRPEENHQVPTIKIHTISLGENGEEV
The assay is described as follows: Displacement of [3H]prazosin from alpha1 adrenergic receptor in rat cerebral cortex by liquid scintillation counting. The assay is classed as tissue-based. An outline of the steps:
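Rat cerebral cortex was homogenized in ice-cold 50 mM Tris–HCl pH 7.6, centrifuged 20 000 × g for 20 min at 0–4 °C, and washed once more. Membranes were incubated with [3H]prazosin 0.2 nM and seven to eight compound concentrations (10^-11–10^-4 M), with phentolamine defining nonspecific binding. Bound ligand was filtered on glass fiber and counted by liquid scintillation. Runs were in duplicate, and Ki was calculated by Cheng–Prusoff.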
In general, pKi refers to the negative decadic logarithm of the Ki, by convention in mol/L. The compound `Cl.Cl.O=C1N(CC(O)CN2CCN(c3ccccc3C(F)(F)F)CC2)CCC1(c1ccccc1)c1ccccc1` (stereo unspecified) showed a pKi of 5.89.
Take `COc1ccc(N2CCN(CC(O)CN3CCC(c4ccccc4)(c4ccccc4)C3=O)CC2)cc1.Cl.Cl` (stereo unspecified): the pKi is on record as 5.36.
The same measure for `Cl.Cl.O=C1N(CC(O)CN2CCN(c3ccccc3)CC2)CCC1(c1ccccc1)c1ccccc1` (stereo unspecified): 6.74; for `Cc1ccccc1N1CCN(CC(O)CN2CCC(c3ccccc3)(c3ccccc3)C2=O)CC1.Cl.Cl` (stereo unspecified): 6.69.
Consider `COc1ccccc1N1CCN(CC(O)CN2CCC(c3ccccc3)(c3ccccc3)C2=O)CC1.Cl.Cl` (stereo unspecified), for which the pKi is 6.8.
Regarding `CCOc1ccccc1N1CCN(CC(O)CN2CCC(c3ccccc3)(c3ccccc3)C2=O)CC1.Cl.Cl` (stereo unspecified), the negative-log Ki (pKi) is recorded as 7.28.
